Assays:
[1] = test system: Oryctolagus cuniculus; assay: Biodistribution pattern of [123I]- ligand was evaluated in lung of anesthetized rabbit after Intravenous injection of 50 uCi after 30 min; assay type: ADME, organism-based; conditions: in vivo, 0.5 h
In short: (§1)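 Male New Zealand white rabbits, 2.5–3.5 kg, anesthetized with 5 mg/kg xylazine plus 30 mg/kg ketamine im. Each received 50 uCi radioligand (specific activity > 5000 Ci/mmol) iv via ear vein. Animals were killed with 200 mg/kg pentobarbital im at the set time. Blood was drawn by intracardiac puncture and organs weighed. Gamma counting was decay-corrected, expressed as %ID x kg body weight/g tissue, mean ± SEM, n = 3/time point.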

[2] = test system: Oryctolagus cuniculus; assay: Cerebral biodistribution pattern of [123I]- ligand was evaluated in cerebellum of anesthetized rabbit after Intravenous injection of 50 uCi after 24 hr; assay type: ADME, organism-based; conditions: in vivo
In short: (§2)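 Male New Zealand white rabbits (2.5–3.5 kg), anesthetized with xylazine 5 mg/kg plus ketamine 30 mg/kg im, given 50 µCi radioligand (specific activity >5000 Ci/mmol) iv via ear vein. Euthanized at set times by pentobarbital 200 mg/kg im, n = 3/time point. Organs removed and weighed, gamma-counted, decay/weight corrected; expressed as % ID x kg body weight/g tissue, mean ± SEM.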

[3] = test system: Oryctolagus cuniculus; assay: Cerebral biodistribution pattern of [123I]- ligand was evaluated in thalamus of anesthetized rabbit after Intravenous injection of 50 uCi after 4 hr; assay type: ADME, organism-based; conditions: in vivo; in short: as §2
[4] = test system: Oryctolagus cuniculus; assay: Biodistribution pattern of [123I]- ligand was evaluated in right atrial muscle of anesthetized rabbit after Intravenous injection of 50 uCi after 30 min; assay type: ADME, organism-based, Muscle tissue; conditions: in vivo, 0.5 h; in short: as §2
[5] = test system: Oryctolagus cuniculus; assay: Biodistribution pattern of [123I]- ligand was evaluated in right atrial muscle of anesthetized rabbit after Intravenous injection of 50 uCi after 2 hr; assay type: ADME, organism-based, Muscle tissue; conditions: in vivo; in short: as §2
[6] = test system: Oryctolagus cuniculus; assay: Biodistribution pattern of [123I]- ligand was evaluated in lung of anesthetized rabbit after Intravenous injection of 50 uCi after 5 min; assay type: ADME, organism-based; conditions: in vivo; in short: as §1
[7] = test system: Oryctolagus cuniculus; assay: Biodistribution pattern of [123I]- ligand was evaluated in left ventricular muscle of anesthetized rabbit after Intravenous injection of 50 uCi after 2 hr; assay type: ADME, organism-based, Muscle tissue; conditions: in vivo; in short: as §1
[8] = test system: Oryctolagus cuniculus; assay: Biodistribution pattern of [123I]- ligand was evaluated in spleen of anesthetized rabbit after Intravenous injection of 50 uCi after 5 min; assay type: ADME, organism-based; conditions: in vivo; in short: as §2
[9] = test system: Oryctolagus cuniculus; assay: Cerebral biodistribution pattern of [123I]- ligand was evaluated in frontal cortex of anesthetized rabbit after Intravenous injection of 50 uCi after 2 hr; assay type: ADME, organism-based; conditions: in vivo; in short: as §2
[10] = test system: Oryctolagus cuniculus; assay: Biodistribution pattern of [123I]- ligand was evaluated in left atrial muscle of anesthetized rabbit after Intravenous injection of 50 uCi after 2 hr; assay type: ADME, organism-based, Muscle tissue; conditions: in vivo; in short: as §1
[11] = test system: Oryctolagus cuniculus; assay: Biodistribution pattern of [123I]- ligand was evaluated in intestine of anesthetized rabbit after Intravenous injection of 50 uCi after 2 hr; assay type: ADME, organism-based; conditions: in vivo; in short: as §1
[12] = test system: Oryctolagus cuniculus; assay: Biodistribution pattern of [123I]- ligand was evaluated in lung of anesthetized rabbit after Intravenous injection of 50 uCi after 1 hr; assay type: ADME, organism-based; conditions: in vivo; in short: as §1
[13] = test system: Oryctolagus cuniculus; assay: Biodistribution pattern of [123I]- ligand was evaluated in blood of anesthetized rabbit after Intravenous injection of 50 uCi after 24 hr; assay type: ADME, organism-based; conditions: in vivo; in short: as §1
[14] = test system: Oryctolagus cuniculus; assay: Biodistribution pattern of [123I]- ligand was evaluated in right ventricular muscle of anesthetized rabbit after Intravenous injection of 50 uCi after 5 min; assay type: ADME, organism-based, Muscle tissue; conditions: in vivo; in short: as §2
[15] = test system: Oryctolagus cuniculus; assay: Biodistribution pattern of [123I]- ligand was evaluated in left ventricular muscle of anesthetized rabbit after Intravenous injection of 50 uCi after 30 min; assay type: ADME, organism-based, Muscle tissue; conditions: in vivo, 0.5 h; in short: as §1
[16] = test system: Oryctolagus cuniculus; assay: Biodistribution pattern of [123I]- ligand was evaluated in left atrial muscle of anesthetized rabbit after Intravenous injection of 50 uCi after 6 hr; assay type: ADME, organism-based, Muscle tissue; conditions: in vivo; in short: as §1
[17] = test system: Oryctolagus cuniculus; assay: Biodistribution pattern of [123I]- ligand was evaluated in right ventricular muscle of anesthetized rabbit after Intravenous injection of 50 uCi after 6 hr; assay type: ADME, organism-based, Muscle tissue; conditions: in vivo; in short: as §2
[18] = test system: Oryctolagus cuniculus; assay: Cerebral biodistribution pattern of [123I]- ligand was evaluated in pituitary gland of anesthetized rabbit after Intravenous injection of 50 uCi after 1 hr; assay type: ADME, organism-based; conditions: in vivo; in short: as §2
[19] = test system: Oryctolagus cuniculus; assay: Cerebral biodistribution pattern of [123I]- ligand was evaluated in cerebellum of anesthetized rabbit after Intravenous injection of 50 uCi after 4 hr; assay type: ADME, organism-based; conditions: in vivo; in short: as §2
[20] = test system: Oryctolagus cuniculus; assay: Biodistribution pattern of [123I]- ligand was evaluated in spleen of anesthetized rabbit after Intravenous injection of 50 uCi after 24 hr; assay type: ADME, organism-based; conditions: in vivo; in short: as §2
[21] = test system: Oryctolagus cuniculus; assay: Biodistribution pattern of [123I]- ligand was evaluated in left atrial muscle of anesthetized rabbit after Intravenous injection of 50 uCi after 1 hr; assay type: ADME, organism-based, Muscle tissue; conditions: in vivo; in short: as §1
[22] = test system: Oryctolagus cuniculus; assay: Biodistribution pattern of [123I]- ligand was evaluated in left atrial muscle of anesthetized rabbit after Intravenous injection of 50 uCi after 24 hr; assay type: ADME, organism-based, Muscle tissue; conditions: in vivo; in short: as §1
[23] = test system: Oryctolagus cuniculus; assay: Biodistribution pattern of [123I]- ligand was evaluated in muscle of anesthetized rabbit after Intravenous injection of 50 uCi after 5 min; assay type: ADME, organism-based, Muscle tissue; conditions: in vivo; in short: as §2
[24] = test system: Oryctolagus cuniculus; assay: Biodistribution pattern of [123I]- ligand was evaluated in fat of anesthetized rabbit after Intravenous injection of 50 uCi after 6 hr; assay type: ADME, organism-based, Adipose tissue; conditions: in vivo; in short: as §1
[25] = test system: Oryctolagus cuniculus; assay: Cerebral biodistribution pattern of [123I]- ligand was evaluated in hypothalamus of anesthetized rabbit after Intravenous injection of 50 uCi after 2 hr; assay type: ADME, organism-based; conditions: in vivo; in short: as §2
[26] = test system: Oryctolagus cuniculus; assay: Biodistribution pattern of [123I]- ligand was evaluated in left ventricular muscle of anesthetized rabbit after Intravenous injection of 50 uCi after 24 hr; assay type: ADME, organism-based, Muscle tissue; conditions: in vivo; in short: as §1
[27] = test system: Oryctolagus cuniculus; assay: Biodistribution pattern of [123I]- ligand was evaluated in spleen of anesthetized rabbit after Intravenous injection of 50 uCi after 2 hr; assay type: ADME, organism-based; conditions: in vivo; in short: as §2
[28] = test system: Oryctolagus cuniculus; assay: Biodistribution pattern of [123I]- ligand was evaluated in blood of anesthetized rabbit after Intravenous injection of 50 uCi after 4 hr; assay type: ADME, organism-based; conditions: in vivo; in short: as §1
[29] = test system: Oryctolagus cuniculus; assay: Biodistribution pattern of [123I]- ligand was evaluated in liver of anesthetized rabbit after Intravenous injection of 50 uCi after 4 hr; assay type: ADME, organism-based; conditions: in vivo; in short: as §1
[30] = test system: Oryctolagus cuniculus; assay: Biodistribution pattern of [123I]- ligand was evaluated in right ventricular muscle of anesthetized rabbit after Intravenous injection of 50 uCi after 4 hr; assay type: ADME, organism-based, Muscle tissue; conditions: in vivo; in short: as §2
[31] = test system: Oryctolagus cuniculus; assay: Biodistribution pattern of [123I]- ligand was evaluated in spleen of anesthetized rabbit after Intravenous injection of 50 uCi after 6 hr; assay type: ADME, organism-based; conditions: in vivo; in short: as §2
[32] = test system: Oryctolagus cuniculus; assay: Biodistribution pattern of [123I]- ligand was evaluated in kidney of anesthetized rabbit after Intravenous injection of 50 uCi after 4 hr; assay type: ADME, organism-based; conditions: in vivo; in short: as §1
[33] = test system: Oryctolagus cuniculus; assay: Biodistribution pattern of [123I]- ligand was evaluated in intestine of anesthetized rabbit after Intravenous injection of 50 uCi after 5 min; assay type: ADME, organism-based; conditions: in vivo; in short: as §1
[34] = test system: Oryctolagus cuniculus; assay: Biodistribution pattern of [123I]- ligand was evaluated in muscle of anesthetized rabbit after Intravenous injection of 50 uCi after 6 hr; assay type: ADME, organism-based, Muscle tissue; conditions: in vivo; in short: as §2
[35] = test system: Oryctolagus cuniculus; assay: Biodistribution pattern of [123I]- ligand was evaluated in blood of anesthetized rabbit after Intravenous injection of 50 uCi after 6 hr; assay type: ADME, organism-based; conditions: in vivo; in short: as §1
[36] = test system: Oryctolagus cuniculus; assay: Biodistribution pattern of [123I]- ligand was evaluated in liver of anesthetized rabbit after Intravenous injection of 50 uCi after 2 hr; assay type: ADME, organism-based; conditions: in vivo; in short: as §1
[37] = test system: Oryctolagus cuniculus; assay: Biodistribution pattern of [123I]- ligand was evaluated in blood of anesthetized rabbit after Intravenous injection of 50 uCi after 30 min; assay type: ADME, organism-based; conditions: in vivo, 0.5 h; in short: as §1
[38] = test system: Oryctolagus cuniculus; assay: Biodistribution pattern of [123I]- ligand was evaluated in lung of anesthetized rabbit after Intravenous injection of 50 uCi after 24 hr; assay type: ADME, organism-based; conditions: in vivo; in short: as §1

CC(C)(/C=C/I)NC[C@H](O)COc1cccc2[nH]c3ccccc3c12
ID x kg of body weight/g of tissue [1]: < 1.74% | ID x kg of body weight/g of tissue [2]: 0.07% | ID x kg of body weight/g of tissue [3]: 0.03% | ID x kg of body weight/g of tissue [4]: 0.15% | ID x kg of body weight/g of tissue [5]: 0.13% | ID x kg of body weight/g of tissue [6]: 5.75% | ID x kg of body weight/g of tissue [7]: 0.2% | ID x kg of body weight/g of tissue [8]: 0.39% | ID x kg of body weight/g of tissue [9]: 0.09% | ID x kg of body weight/g of tissue [10]: 0.17% | ID x kg of body weight/g of tissue [11]: 0.13% | ID x kg of body weight/g of tissue [12]: 1.43% | ID x kg of body weight/g of tissue [13]: 0.01% | ID x kg of body weight/g of tissue [14]: 0.43% | ID x kg of body weight/g of tissue [15]: < 0.26% | ID x kg of body weight/g of tissue [16]: 0.1% | ID x kg of body weight/g of tissue [17]: 0.08% | ID x kg of body weight/g of tissue [18]: 0.11% | ID x kg of body weight/g of tissue [19]: 0.13% | ID x kg of body weight/g of tissue [20]: 0.03% | ID x kg of body weight/g of tissue [21]: 0.16% | ID x kg of body weight/g of tissue [22]: 0.03% | ID x kg of body weight/g of tissue [23]: 0.08% | ID x kg of body weight/g of tissue [24]: 0.02% | ID x kg of body weight/g of tissue [25]: 0.05% | ID x kg of body weight/g of tissue [26]: 0.02% | ID x kg of body weight/g of tissue [27]: 0.22% | ID x kg of body weight/g of tissue [28]: 0.01% | ID x kg of body weight/g of tissue [29]: 0.04% | ID x kg of body weight/g of tissue [30]: 0.12% | ID x kg of body weight/g of tissue [31]: 0.07% | ID x kg of body weight/g of tissue [32]: 0.05% | ID x kg of body weight/g of tissue [33]: 0.16% | ID x kg of body weight/g of tissue [34]: 0.04% | ID x kg of body weight/g of tissue [35]: 0.01% | ID x kg of body weight/g of tissue [36]: 0.09% | ID x kg of body weight/g of tissue [37]: 0.02% | ID x kg of body weight/g of tissue [38]: 0.18%

Reference: ChEMBL document CHEMBL1129275, “Synthesis and in vitro and in vivo characteristics of an iodinated analogue of the beta-adrenoceptor antagonist carazolol” (J Med Chem, 1996)
